Compound activity from PubChem BioAssay.
GASC1 inh – inhibitors of GASC-1 (KDM4C) histone demethylase, primary screen, biochemical, single concentration HTS; Lysine-specific demethylase 4C (Homo sapiens), Q9H3R0; GST-KDM4C 2-372, H3K9me3 peptide, LANCE TR-FRET; inhibition, % at 12.5 µM; hit rate 0.15% among 96,000;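 active means mean replicate inhibition above about 25%, with at least 55% of replicates also reaching it, limit read from the data, passing the limit was not always enough; inconclusive means only one of those two conditions met; inactive means neither condition met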
Target sequence (Q9H3R0 2-372 limits assumed): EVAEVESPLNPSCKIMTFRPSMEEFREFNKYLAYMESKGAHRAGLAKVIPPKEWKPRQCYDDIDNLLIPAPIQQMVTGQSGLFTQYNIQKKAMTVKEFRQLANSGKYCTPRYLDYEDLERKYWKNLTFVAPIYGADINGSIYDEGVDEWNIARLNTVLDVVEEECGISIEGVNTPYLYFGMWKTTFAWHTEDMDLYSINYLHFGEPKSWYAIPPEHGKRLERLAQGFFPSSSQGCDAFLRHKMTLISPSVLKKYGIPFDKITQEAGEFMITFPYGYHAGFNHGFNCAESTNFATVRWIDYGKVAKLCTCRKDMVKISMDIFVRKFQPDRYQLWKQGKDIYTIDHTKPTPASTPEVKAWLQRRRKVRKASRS
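Material: GST-tagged GASC-1 (JMJD2C) catalytic fragment, aa 2-372. Input: enzyme final amount 10 nM. Medium: HEPES buffer, pH 7.5, plus ascorbate. Reagent: H3K9me3 peptide substrate, Fe(II), 2-oxoglutarate. Doses: single dose. Times: reaction 30 min RT, detection step 1 h RT. Measured by: LANCE TR-FRET. Evaluation: Fall in 671/618 emission ratio as inhibition.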
IDH1 R132H inh – inhibitors of IDH1 R132H reductase, primary screen, biochemical, plate reader, single point; diaphorase/resazurin fluorescence, 60 min; hit rate 0.18% among 70,000; inhibition, % at 10 µM; Isocitrate dehydrogenase [NADP] cytoplasmic (Homo sapiens), O75874; in the data active means inhibition above about 34%; inconclusive means no clear call, values can overlap the other calls; inactive means below about 11%;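 further: 0% = DMSO and 100% = no enzyme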
Target sequence (O75874 whole entry R132H): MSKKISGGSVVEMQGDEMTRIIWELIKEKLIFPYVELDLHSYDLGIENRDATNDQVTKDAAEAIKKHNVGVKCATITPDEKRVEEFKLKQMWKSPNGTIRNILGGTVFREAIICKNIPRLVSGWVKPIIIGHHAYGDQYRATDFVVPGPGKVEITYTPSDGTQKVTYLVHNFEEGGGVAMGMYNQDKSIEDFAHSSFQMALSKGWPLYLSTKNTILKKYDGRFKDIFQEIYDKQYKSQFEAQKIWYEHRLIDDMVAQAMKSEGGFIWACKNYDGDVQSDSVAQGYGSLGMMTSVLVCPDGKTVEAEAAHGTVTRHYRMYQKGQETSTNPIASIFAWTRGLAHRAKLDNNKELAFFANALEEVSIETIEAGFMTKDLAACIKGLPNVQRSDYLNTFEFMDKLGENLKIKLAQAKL
T cruzi growth-1 – T. cruzi intracellular proliferation inhibitors, primary screen, cell-based, beta-gal Tulahuen parasites, NIH3T3 host, luminescence; T. cruzi beta-gal in NIH3T3, GalScreen luminescence, 90 h; inhibition, % at 8.34 µM; hit rate 5.9% among 77,000; AID 624255, 2012;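 active means mean inhibition above about 93%, with at least 55% of replicates each passing it, limit read from the data, passing the limit was not always enough; inconclusive means only one of those two conditions holds; inactive means neither condition holds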
Pf Dd2 growth – P. falciparum Dd2 growth inhibitors, primary screen, SYBR Green fluorescence, single dose replicates; 72 h; stronger effect = lower value; activity change, % at 10 µM; hit rate 2.3% among 94,000; in the data active means activity change below about -80%; inconclusive means no clear call, values can overlap the other calls
T cruzi growth-2 – T. cruzi intracellular proliferation inhibitors, confirmation, cell-based, NIH3T3 host, beta-gal parasite, luminescence, cherry-pick. shares compounds with T cruzi growth-1. T. cruzi beta-gal in NIH3T3, GalScreen luminescence, 90 h. inhibition, % at 8.35 µM. hit rate 72% among 5,600;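 active means mean replicate inhibition above about 95% and at least 55% of replicates individually reaching it, limit read from the data; inconclusive means only one of the two criteria is met; inactive means neither criterion is met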
T cruzi growth-3 – inhibitors of intracellular T. cruzi replication, confirmation, NIH3T3 host cells, beta-gal parasites, cherry-pick, set 2. shares compounds with T cruzi growth-1. T. cruzi beta-gal in NIH3T3, GalScreen luminescence, 90 h. inhibition, % at 2.09 µM. hit rate 21% among 5,600. AID 651740, 2012;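 active means mean inhibition above about 95%, with at least 55% of replicates also reaching it, limit read from the data; inconclusive means meets just one of the two conditions; inactive means meets neither condition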;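 further: plate controls were neutral control median for no effect and positive control median for full effect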
NIH3T3 tox – cytotoxicity in mouse NIH/3T3 fibroblasts, confirmation, cytotoxicity control for T. cruzi proliferation inhibitor project, cell-based, cherry-pick, single point; shares compounds with T cruzi growth-1; NIH/3T3 viability, CellTiter-Glo ATP luminescence, 90 h; cytotoxicity (signal decrease), % at 8.35 µM; hit rate 14% among 5,600; AID 651742, 2012;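 active means mean signal decrease across replicates above about 35% based on untreated-well scatter, with enough replicates individually passing, limit read from the data; inconclusive means no rule stated though some were filed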;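 further: 0% = median of neutral control wells and 100% = median of positive control wells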
3T3 cytotox 2 – NIH/3T3 fibroblast cytotoxicity, confirmation, cytotoxicity control, cell-based, cherry-pick, single point, set 2. shares compounds with T cruzi growth-1. NIH/3T3 viability, CellTiter-Glo ATP luminescence, 90 h. inhibition, % at 24.9 µM. hit rate 56% among 5,600. AID 651744, 2012;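 active means mean loss of cell viability signal at or above a set limit, and enough replicates individually reaching it; inconclusive means meets only the mean limit or only the replicate share; inactive means meets neither condition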;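 further: 0% = median of neutral control wells and 100% = median of positive control wells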
The depositor's hits bear a star; ! = not confirmed by another sample. In the library only some 5.8% were active in any assay of this set; here they are far more common.

What do the screens show for `C[C@@H]1CN([C@@H](C)CO)C(=O)c2cc(NS(=O)(=O)c3cccs3)ccc2O[C@H]1CN(C)Cc1ccc(C(=O)Nc2ccccc2N)cc1`?
GASC1 inh: 0.2; IDH1 R132H inh: 0.3; T cruzi growth-1: 107.9*; Pf Dd2 growth: -57.4; T cruzi growth-2: 96.6*; T cruzi growth-3: 62.7; NIH3T3 tox: 4.0; 3T3 cytotox 2: 5.2

How did C[C@H]1CN([C@@H](C)CO)C(=O)c2cc(NC(=O)Nc3ccc(C(F)(F)F)cc3)ccc2O[C@H]1CN(C)Cc1ccc(-c2ccccc2)cc1 do in these assays?
GASC1 inh: -0.2; IDH1 R132H inh: 0.2; T cruzi growth-1: 118.1*; Pf Dd2 growth: 8.1; T cruzi growth-2: 106.4*; T cruzi growth-3: inconclusive; NIH3T3 tox: 28.8; 3T3 cytotox 2: 103.9*

What do the screens show for `Cn1cnc(S(=O)(=O)N2CCCCN3[C@H](C2)[C@@H](c2ccc(-c4ccc(F)cc4)cc2)[C@@H]3CO)c1`?
GASC1 inh: 0.0; T cruzi growth-1: 23.4; Pf Dd2 growth: 37.5

What do the screens show for `C[C@H](CO)N1C[C@H](C)[C@@H](CN(C)Cc2ccccc2F)Oc2ncc(/C=C/c3ccccc3)cc2C1=O`?
GASC1 inh: -0.3; IDH1 R132H inh: -0.3; T cruzi growth-1: 120.3*; Pf Dd2 growth: -45.3; T cruzi growth-2: 108.0*; T cruzi growth-3: 86.6; NIH3T3 tox: -22.2; 3T3 cytotox 2: 104.5*

Results for CC(=O)Nc1ccc(NC(=O)CN(c2cccc(Br)c2)S(C)(=O)=O)cc1 ?
IDH1 R132H inh: -0.1

How did C[C@@H]1CCCCO[C@@H](CN(C)S(=O)(=O)c2cn(C)cn2)[C@@H](C)CN([C@@H](C)CO)C(=O)c2cc(NS(C)(=O)=O)ccc2O1 do in these assays?
GASC1 inh: 0.5; IDH1 R132H inh: -2.0; T cruzi growth-1: 102.1*; Pf Dd2 growth: 38.5; T cruzi growth-2: 78.2; T cruzi growth-3: -11.0; NIH3T3 tox: -19.6; 3T3 cytotox 2: -31.1

What do the screens show for `C=C1[C@H](O)C[C@H]2[C@@H](/C=C(\C)C(=O)[C@@]3(O)C[C@H](C)[C@H](O)[C@@H]3[C@H]1O)C2(C)C`?
IDH1 R132H inh: 0.0

What do the screens show for `O=C(c1ccccc1F)N1CC[C@H]2[C@H](CO)Nc3ccc(-c4ccc(F)cc4)cc3[C@H]21`?
GASC1 inh: 0.0; T cruzi growth-1: 98.5*; Pf Dd2 growth: -3.0; T cruzi growth-2: 101.1*; T cruzi growth-3: 99.4*; NIH3T3 tox: 11.3; 3T3 cytotox 2: 95.0*

How did C[C@@H]1CN([C@H](C)CO)C(=O)c2cc(NC(=O)Nc3ccc(C(F)(F)F)cc3)ccc2O[C@@H](C)CCCCO[C@H]1CN(C)Cc1ccc(C(F)(F)F)cc1 do in these assays?
GASC1 inh: -1.6; IDH1 R132H inh: 1.5; T cruzi growth-1: 83.8; Pf Dd2 growth: inconclusive

How did O=C(c1cnccn1)N1CC[C@H]2[C@H](CO)Nc3ccc(-c4ccccc4F)cc3[C@H]21 do in these assays?
GASC1 inh: -1.9; T cruzi growth-1: 98.7*; Pf Dd2 growth: -3.5; T cruzi growth-2: 96.1*; T cruzi growth-3: 23.9; NIH3T3 tox: 16.6; 3T3 cytotox 2: 21.2

What do the screens show for `O=C(C[C@H]1CC[C@@H]2[C@H](COC[C@@H](O)CN2S(=O)(=O)c2cccc(F)c2)O1)Nc1ccc(-c2ccccc2)cc1`?
GASC1 inh: -1.9; T cruzi growth-1: 96.3*; Pf Dd2 growth: -32.5; T cruzi growth-2: 103.0*; T cruzi growth-3: 60.2; NIH3T3 tox: 49.8*; 3T3 cytotox 2: 100.7*

What do the screens show for `C[C@@H]1CCCCO[C@H](CN(C)C(=O)C2CCCCC2)[C@@H](C)CN([C@H](C)CO)C(=O)c2cc(N(C)C)ccc2O1`?
GASC1 inh: 2.0; IDH1 R132H inh: -0.3; T cruzi growth-1: 102.7*!; Pf Dd2 growth: -2.9; T cruzi growth-2: 51.7; T cruzi growth-3: 31.8; NIH3T3 tox: 7.5; 3T3 cytotox 2: -9.3

Results for Cc1ccc(S(=O)(=O)N(C)C[C@H]2OCCCC[C@H](C)Oc3ccc(NC(=O)c4ccccc4)cc3C(=O)N([C@@H](C)CO)C[C@@H]2C)cc1 ?
GASC1 inh: -0.3; IDH1 R132H inh: 0.3; T cruzi growth-1: 103.8*; Pf Dd2 growth: -81.5*; T cruzi growth-2: 105.7*; T cruzi growth-3: 43.1; NIH3T3 tox: -8.6; 3T3 cytotox 2: -31.5

How did Cc1ccc(-c2ccc([C@@H]3[C@H](CO)N4CCCCN(C(=O)c5ccc(F)cc5)C[C@@H]34)cc2)cc1 do in these assays?
GASC1 inh: -0.9; T cruzi growth-1: 110.5*; Pf Dd2 growth: -71.9; T cruzi growth-2: 97.9*; T cruzi growth-3: 64.5; NIH3T3 tox: inconclusive; 3T3 cytotox 2: 103.3*

What do the screens show for `O=C(COc1cccc([N+](=O)[O-])c1)Nc1cccc(I)c1`?
IDH1 R132H inh: 0.3

What do the screens show for `O=C(CSc1nc(N2CCCCC2)nc(N2CCCCC2)n1)Nc1ccc(F)cc1`?
IDH1 R132H inh: 0.3

Results for C[C@H]1CN([C@@H](C)CO)C(=O)c2cccc(NC(=O)Nc3ccc(C(F)(F)F)cc3)c2O[C@H]1CN(C)Cc1ccc2c(c1)OCO2 ?
GASC1 inh: -2.6; T cruzi growth-1: 99.4*; Pf Dd2 growth: -25.1; T cruzi growth-2: 105.7*; T cruzi growth-3: 103.1*; NIH3T3 tox: 4.5; 3T3 cytotox 2: 97.7*

Results for Cc1ccc(S(=O)(=O)NCC[C@@H]2CC[C@@H](NC(=O)c3cccc(F)c3)[C@@H](CO)O2)cc1 ?
GASC1 inh: 0.3; IDH1 R132H inh: -0.5; T cruzi growth-1: 21.9; Pf Dd2 growth: 12.7

What do the screens show for `O=C(CSC1CC(=O)N(c2ccccc2)C1=O)Nc1cccc(Cl)c1` (configuration not stated)?
IDH1 R132H inh: 0.4

How did CC1(C)CC(=O)c2c(O)cc(OCC(=O)c3cccc([N+](=O)[O-])c3)cc2O1 do in these assays?
IDH1 R132H inh: -0.1

Results for C[C@H](CO)N1C[C@H](C)[C@H](CN(C)C(=O)c2ccncc2)Oc2cc(C3=CCCC3)ccc2S1(=O)=O ?
GASC1 inh: 1.8; IDH1 R132H inh: 10.4; T cruzi growth-1: inconclusive; Pf Dd2 growth: -22.0; T cruzi growth-2: 98.9*; T cruzi growth-3: 61.7; NIH3T3 tox: 8.7; 3T3 cytotox 2: 21.2
